Assay results published in ChEMBL document CHEMBL2157991, “Synthesis and pharmacological evaluation of 2,4-dinitroaryldithiocarbamate derivatives as novel monoacylglycerol lipase inhibitors” (J Med Chem, 2012).
Residue numbers refer to the chain shown, from its start. pIC50: −log10 of the molar value. Calls of active or inactive are those of the source. No cut-off for these calls is given here.

Assays:
[1] = test system: T1, Monoglyceride lipase (Homo sapiens), Q99685 [C208A,C242A]; experiment: Inhibition of human MAGL C208A/C242A mutant expressed in Escherichia coli
T1 sequence (whole entry): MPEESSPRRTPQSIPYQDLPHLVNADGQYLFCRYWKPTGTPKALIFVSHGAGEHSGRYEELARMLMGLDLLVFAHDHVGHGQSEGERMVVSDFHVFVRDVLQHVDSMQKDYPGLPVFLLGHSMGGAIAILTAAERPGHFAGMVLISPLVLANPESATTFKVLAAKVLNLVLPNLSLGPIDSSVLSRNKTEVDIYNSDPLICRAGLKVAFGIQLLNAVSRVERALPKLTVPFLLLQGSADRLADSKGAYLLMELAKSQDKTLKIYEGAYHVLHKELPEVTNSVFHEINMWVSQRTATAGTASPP
Summary of the method: (§1)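 Homogenates of E. coli expressing wild-type or C201A, C208A, C242A or C208A/C242A mutant MAGL used as enzyme source in the [3H]-2-OG hydrolysis assay; n = 3 in duplicate.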

[2] = biological target: T2, Fatty-acid amide hydrolase 1 (Homo sapiens, UniProt O00519); experiment: Inhibition of human recombinant FAAH assessed as conversion of [3H]AEA to [3H]ethanolamine after 10 mins by liquid scintillation counter
T2 sequence (O00519 whole entry): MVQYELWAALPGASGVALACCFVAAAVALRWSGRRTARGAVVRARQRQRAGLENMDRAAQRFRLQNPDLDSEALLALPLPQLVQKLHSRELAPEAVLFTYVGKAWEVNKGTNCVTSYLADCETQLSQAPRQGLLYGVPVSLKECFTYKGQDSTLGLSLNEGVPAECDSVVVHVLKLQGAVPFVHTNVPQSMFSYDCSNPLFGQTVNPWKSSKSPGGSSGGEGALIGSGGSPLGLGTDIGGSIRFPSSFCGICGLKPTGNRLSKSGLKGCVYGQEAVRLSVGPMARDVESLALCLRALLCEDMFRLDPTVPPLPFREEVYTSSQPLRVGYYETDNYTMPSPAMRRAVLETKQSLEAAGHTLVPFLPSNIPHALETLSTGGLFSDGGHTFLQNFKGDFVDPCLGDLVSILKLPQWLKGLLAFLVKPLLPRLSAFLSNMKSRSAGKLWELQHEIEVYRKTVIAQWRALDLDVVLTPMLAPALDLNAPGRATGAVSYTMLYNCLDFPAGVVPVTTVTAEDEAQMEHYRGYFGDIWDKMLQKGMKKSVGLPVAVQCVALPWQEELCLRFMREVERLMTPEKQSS
Summary of the method: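 Human recombinant FAAH (6 ng protein, Tris-EDTA) with inhibitor in DMSO; [3H]AEA at 2 μM final, 10 min at 37 °C; stopped with ice-cold methanol–chloroform, [3H]ethanolamine in aqueous layer counted by liquid scintillation, buffer blanks subtracted; pIC50 from dose–response, mean ± SEM of three experiments in duplicate.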

[3] = test system: T1, Monoglyceride lipase (Homo sapiens), Q99685 [C208A,C242A]; experiment: Inhibition of human MAGL C208A/C242A mutant expressed in Escherichia coli in presence of DTT
[4] = biological target: T3, Monoglyceride lipase (Homo sapiens) (UniProt Q99685); experiment: Irreversible inhibition of MAGL at 10^-8.5 M measured after 300 times dilution
T3 sequence (whole entry): T1 sequence (whole entry) with A208C, A242C
Summary of the method: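 Pure MAGL (105 ng, 20 μL) incubated 30 min at room temperature with inhibitor at 10−3 to 10−6 M or DMSO, then diluted 300-fold in Tris pH 8.0; after 15 min, aliquot assayed with [3H]-2-OG by standard protocol; same nominal post-dilution concentrations also assayed directly; percent of control, one-way ANOVA with Dunnett's test.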

[5] = test system: T4, Monoglyceride lipase (Homo sapiens), Q99685 [C208A]; experiment: Inhibition of human MAGL C208A mutant expressed in Escherichia coli; summary of the method: as §1
T4 sequence (whole entry): T1 sequence (whole entry) with A242C

[6] = biological target: T3, Monoglyceride lipase (Homo sapiens); experiment: Inhibition of MAGL at 10^-4.5 to 10^-5 M after 30 mins by liquid scintillation counter in presence of DTT
Summary of the method: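 Purified MAGL (3 ng; Tris pH 8.0, 50 mM, 0.1% BSA) preincubated 10 min at room temperature with inhibitor at 10−4.5 and 10−5 M or DMSO; DTT (10−2 M) then added, 15 min at 37 °C, before [3H]-2-OG hydrolysis assay as standard; activity normalized to respective control, n analysed by one-way ANOVA with Bonferroni test.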

Homo sapiens = species on record: Homo sapiens; experiment: Selectivity ratio of IC50 for human recombinant FAAH to IC50 for human recombinant MAGL
[7] = test system: T5, Monoglyceride lipase (Homo sapiens), Q99685 [C242A]; experiment: Inhibition of human MAGL C242A mutant expressed in Escherichia coli; summary of the method: as §1
T5 sequence (whole entry): T1 sequence (whole entry) with A208C

inhibition [1]: inactive
pIC50 [2]: 5.76
inhibition [3]: Active
inhibition [4]: Active
inhibition [5]: inactive
inhibition [6]: inactive
Ratio IC50 (Homo sapiens): 11
inhibition [7]: inactive
Structure (SMILES): CC(C)(C)c1ccc(CN2CCN(C(=S)Sc3ccc([N+](=O)[O-])cc3[N+](=O)[O-])CC2)cc1
